Test results reported in publication PMC2810129 (Journal of medicinal chemistry, 2009).
Read-outs that look alike come from different tables or passages of the source.

Experiments:
[1] = tested on: J774 murine monocyte-like macrophage line (subclone G8); experiment: Toxicity assay; format: cell-based
P. falciparum parasites = experiment: In vitro malaria growth inhibition assay, strain not specified or both strains; format: cell-based, Plasmodium falciparum; conditions: drug resistant and sensitive parasites
In short: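 P. falciparum D6 (chloroquine-sensitive, Sierra Leone I) and W2 (chloroquine-resistant, Indochina I) clones were cultured under 90% N2/5% O2/5% CO2 with 10% human serum and 6% haematocrit A+ red cells. Cultures at 3% parasitaemia with ≥70% rings were put on predosed plates for 24 h. [3H]-hypoxanthine was then added for 18 h, and cells were harvested and counted. IC50 was taken from a four-parameter nonlinear regression.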

PfKASIII [2] = target: T1, PfKASIII (Plasmodium falciparum, UniProt O77078); experiment: PfKASIII inhibitor screen; format: biochemical
bacterial KAS enzymes = conditions: cited from earlier work
PfKASIII [3] = target: T1, PfKASIII; conditions: read-out: PfKASIII IC50; cited from earlier work

| Structure (SMILES) | toxicity against the mammalian cell line (in words) [1] | PfKASIII inhibition (in words) (PfKASIII [2]) | also measured |
| --- | --- | --- | --- |
| c1ccc(SSc2ccccc2)cc1 [Compound 1d] | little toxicity | – | – |
| O=S(=O)(Nc1cccc(Cl)c1)c1ccccc1 [Compound 2b] | significant toxicity | – | – |
| COc1ncnc(NS(=O)(=O)c2ccc(N)cc2)c1OC [Compound 2c] | – | failed to inhibit PfKASIII at the highest concentration tested | antimalarial activity / parasite growth inhibition (in words) (P. falciparum parasites): robust antimalarial activity; IC50 (PfKASIII [2]): > 1000 µM |
| C/C=C/CCCCCCCC(=O)NS(=O)(=O)c1ccc(N)cc1 [Compound 2e] | – | failed to inhibit PfKASIII at the highest concentration tested | IC50 (PfKASIII [2]): > 1000 µM |
| O=[N+]([O-])c1c(Cl)sc(Cl)c1S(=O)(=O)Nc1ccc(C(F)(F)F)cc1 [Compound 2g] | – | – | antimalarial activity / parasite growth inhibition (in words) (P. falciparum parasites): modest activity |
| Cc1ccc(S(=O)(=O)c2cc(O)c3ccccc3c2O)cc1 [Compound 3a] | little toxicity | – | – |
| NC1CCC(S(=O)(=O)c2cc(O)c3ccccc3c2O)CC1 (stereo not drawn) [Compound 3b] | little toxicity | – | – |
| Nc1ccc(S(=O)(=O)c2cc(O)c3ccccc3c2O)c(Cl)c1 [Compound 3c] | – | the most potent compound within the class of sulfonyls | – |
| CC(C)c1ccc(S(=O)(=O)c2ccc(C(C)C)cc2)cc1 [Compound 3g] | significant toxicity | – | – |
| Cc1ccc(S/C=C/S(=O)(=O)Cc2ccccc2)cc1 [Compound 3n] | significant toxicity | – | – |
| CCCCS(=O)(=O)CCOC(=O)c1ccc([N+](=O)[O-])cc1 [Compound 3r] | significant toxicity | potent inhibitors of PfKASIII | antimalarial activity / parasite growth inhibition (in words) (P. falciparum parasites): fail to inhibit parasite growth |
| C=C/C(C)=C/[C@@]1(C)SC(=O)C(C)=C1O [Thiolactomycin] | – | – | in vivo IC50, bacterial KAS enzymes (bacterial KAS enzymes): 75 µM; IC50 (PfKASIII [3]): > 330 µM |
